DENV2 CPE – inhibitors of DENV2 cytopathic effect | DENV2-infected cells, cytopathic effect rescue, plate reader | CPE inhibition, % at 9.99 µM | 1.7% of 350,000 active; in the data active = CPE inhibition above about 20%, passing the limit was not always enough; inconclusive = no clear call, values can overlap the other calls; tested in BHK-21 cells
SIRT5 inh – blocks human SIRT5 desuccinylation of peptide | AID 652115 | 1.1% of 330,000 active | Purified SirT5, succinyl-peptide AMC, trypsin-coupled fluorescence | inhibition, % at 15 µM; in the data active = inhibition above about 15%; inconclusive = no clear call, values can overlap the other calls
E-sel inducer – E-selectin induction on HUVECs | 0.37% of 260,000 active | HUVEC E-selectin immunofluorescence imaging; normalized: neutral wells 0, TNF-alpha wells 100 | P16581 | activation, % at 7.58 µM;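 active = mean E-selectin-positive cell signal at least 10% of the positive control, reached in at least 60% of replicates, without over 20% cell loss; inconclusive = no rule given, readout overlaps actives, possibly toxicity-flagged; inactive = the rest, including those meeting only one limit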
Target sequence (P16581 whole entry, looked up): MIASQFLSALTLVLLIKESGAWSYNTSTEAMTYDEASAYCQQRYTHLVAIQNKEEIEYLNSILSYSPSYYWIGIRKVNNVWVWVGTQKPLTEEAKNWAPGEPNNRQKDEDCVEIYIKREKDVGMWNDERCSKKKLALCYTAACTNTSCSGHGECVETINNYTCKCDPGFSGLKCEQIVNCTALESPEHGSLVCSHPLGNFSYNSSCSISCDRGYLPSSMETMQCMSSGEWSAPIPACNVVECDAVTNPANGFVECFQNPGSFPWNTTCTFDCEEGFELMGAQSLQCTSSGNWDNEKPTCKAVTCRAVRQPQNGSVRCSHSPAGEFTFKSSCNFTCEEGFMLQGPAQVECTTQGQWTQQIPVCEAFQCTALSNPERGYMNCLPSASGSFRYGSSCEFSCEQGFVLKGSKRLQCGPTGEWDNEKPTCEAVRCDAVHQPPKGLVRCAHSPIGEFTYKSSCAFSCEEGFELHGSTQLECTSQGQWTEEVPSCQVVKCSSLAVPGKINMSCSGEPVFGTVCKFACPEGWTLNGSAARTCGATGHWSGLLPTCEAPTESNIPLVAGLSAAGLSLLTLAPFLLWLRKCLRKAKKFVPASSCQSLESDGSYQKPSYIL
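Test system – human umbilical vein endothelial cells (HUVEC), E-selectin induction · Input – 3,000 HUVEC seeded per well · Buffer or medium – EGM-2, gelatin · Compound dosing – single-point compound dose · Detection – immunofluorescence imaging · Measure – percent E-selectin-positive cells · Controls – TNF-alpha high, DMSO low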
Large screens that a line does not name were inactive. Hits are enriched below; roughly 2.9% of the tested compounds scored in any of these assays.

COc1ccc(OCC(=O)N/N=C/c2ccncc2)cc1	none (no result: E-sel inducer)
O=C(O)c1c2c(nc3ccc(S(=O)(=O)N4CCC(C(=O)NCc5ccccc5Cl)CC4)cc13)CCCC2	none (no result: E-sel inducer)
CS(=O)(=O)c1ccccc1-c1nnc(-c2ccc(Cl)cc2)o1	none (no result: E-sel inducer)
CSc1nc2c(cnn2-c2ccc(C)c(C)c2)c(=O)[nH]1	E-sel inducer 48
C[C@H](CO)N1C[C@H](C)[C@@H](CN(C)Cc2ccc(Oc3ccccc3)cc2)Oc2ccc(NC(=O)Cn3cnnn3)cc2CC1=O	DENV2 CPE 105
O=C(c1ccc(F)cc1)N1CC[C@@H]2[C@H]1c1cc(C3=CCCCC3)ccc1N[C@@H]2CO	none (no result: DENV2 CPE, SIRT5 inh)
COC(=O)C[C@@H]1CC[C@H]2[C@@H](COc3ccc(NC(=O)c4ccc(C(F)(F)F)cc4)cc3C(=O)N2C)O1	DENV2 CPE 99.1
O=C(c1ccc2oc(CCCc3ccccc3)nc2c1)N1CCCC1	none (no result: E-sel inducer)
C[C@H]1CCCCO[C@@H](CN(C)Cc2ccc(C(=O)O)cc2)[C@@H](C)CN([C@@H](C)CO)C(=O)c2cc(NC(=O)CCCN(C)C)ccc2O1	none
CCn1c(=O)n(CC)c2cc(N3CCCC3)c(NC(=O)c3ccc(C)cc3)cc21	DENV2 CPE 36.0 (no result: E-sel inducer)
Cc1ccccc1S(=O)(=O)N1CCCCN2[C@@H](CO)[C@H](c3ccc(-c4cccc(F)c4)cc3)[C@@H]2C1	SIRT5 inh 18.4
CN(C)C(=O)c1ccc(-c2ccc3c(c2)[C@H]2[C@H](CCN2C(=O)C2CCCCC2)[C@H](CO)N3C)cc1	none
Cc1nnc(-c2ccc(Cl)cc2)nc1NCCN(C)C	SIRT5 inh 18 (no result: E-sel inducer)
C[C@H](CO)N1C[C@H](C)[C@H](CN(C)Cc2ccncc2)Oc2ccc(NC(=O)Nc3ccc(C(F)(F)F)cc3)cc2C1=O	none (no result: E-sel inducer)
CO[C@H]1CN(C)C(=O)c2cc(NS(C)(=O)=O)ccc2OC[C@H](C)N(CCC(F)(F)F)C[C@@H]1C	none
C[C@@H]1CCCCO[C@H](CN(C)Cc2ccncc2)[C@@H](C)CN([C@@H](C)CO)C(=O)c2cc(NS(=O)(=O)c3ccccc3)ccc2O1	none (no result: E-sel inducer)
CCC(=O)N1CCC1(C)C(=O)Nc1cccc(Oc2ccccc2)c1 (stereo not drawn)	none (no result: SIRT5 inh)
COc1ccc(Nc2ccccc2NC(=O)c2ccccc2Br)cc1	none
CNC[C@@H]1Oc2ccc(NC(=O)Cc3cn(C)c4ccccc34)cc2CC(=O)N([C@@H](C)CO)C[C@@H]1C	none
CCC(Oc1ccccc1)C(=O)Nc1nnc(S(=O)(=O)N2CCCCC2)s1 (stereo not drawn)	none (no result: E-sel inducer)
CCc1c(C(=O)Nc2ccc(C)c(C)c2)[nH]c(C)c1C(C)=O	none
C[C@@H]1CCCCO[C@@H](CN(C)C(=O)C2CCCCC2)[C@H](C)CN([C@H](C)CO)C(=O)c2cc(NC(=O)c3ccncc3)ccc2O1	DENV2 CPE 136.0
COC(=O)c1ccc(COc2ccc(/C=N/N3CCN(C)CC3)cc2)cc1	none (no result: SIRT5 inh, E-sel inducer)
COc1ccc(S(=O)(=O)N(C)[C@H]2C[C@H]3c4cc(-c5ccccc5)ccc4CCN3C(=O)[C@H]2[C@H](C)O)cc1	none
COc1ccccc1CNC(=O)C1CCC(CNS(=O)(=O)c2cccs2)CC1 (stereo not drawn)	none (no result: E-sel inducer)
CCn1c(SCC(=O)Nc2ccc(C(C)=O)cc2)nnc1C1CC1	SIRT5 inh 16 (no result: E-sel inducer)
CN(CC(=O)Nc1ccccc1Br)c1ncnc2sccc12	none (no result: E-sel inducer)
CN1C(=O)c2cc(NC(=O)C3CCC3)ccc2OC[C@@H]2O[C@H](CC(=O)NCCc3ccncc3)CC[C@H]21	none
COc1ccc(/C(C)=N/NC(=O)Cc2c(C)nc(C)[nH]c2=O)cc1	none (no result: E-sel inducer)
CCOC(=O)c1c(NC(=O)/C=C/C(=O)O)sc(C)c1-c1ccc(F)cc1	none
CC(C)(C)n1nc(C2CC2)cc1NC(=O)Nc1ccc(Cl)cc1	none
CN1C(=O)[C@@](O)(c2cn(C)c3ccccc23)c2ccccc21	none
CCC(=O)Oc1cccc(C(=O)Nc2cccc(NC(=O)c3ccco3)c2)c1	E-sel inducer 37.5
COc1ccccc1C#Cc1ccc([C@@H]2[C@@H](CO)N(C(=O)C3CCCCC3)[C@H]2C#N)cc1	none
O=C(C[C@@H]1CC[C@H]2[C@@H](COC[C@@H](O)CN2Cc2cccc(Cl)c2)O1)N1CCOCC1	DENV2 CPE 89.7
COc1ccc(C(=O)O)cc1S(=O)(=O)N(CCc1ccccc1)Cc1ccccc1	none
CC(C)C[C@@H]1COCc2cn(nn2)CC[C@H](C)C(=O)N1	none
O=C(O)c1ccc(OCCn2ccnc2)cc1	none
O=C(Nc1ccc2c(c1)[C@@H]1C[C@H](CC(=O)N3CCCCC3)O[C@H](CO)[C@@H]1O2)C1CCC1	none
O[C@H]1C[C@H](c2ccccc2)N(Cc2cccs2)C[C@@H]1n1cc(-c2ccc(F)cc2)nn1	SIRT5 inh 16
O=C(O)c1ccccc1NS(=O)(=O)c1ccc(N/N=C/c2ccc(O)c(O)c2)c([N+](=O)[O-])c1	SIRT5 inh 21 (no result: E-sel inducer)
CNC(=O)C[C@H]1CC[C@H]2[C@H](COc3ccc(NC(=O)c4cc(F)cc(F)c4)cc3C(=O)N2C)O1	none
O=C(CN1CC(c2ccccc2)CC1=O)N/N=C/c1cc(Br)ccc1O (stereo not drawn)	SIRT5 inh 20.2
CC(C)(C)OC(=O)N1Cc2cc3ccccc3nc2C1CO (stereo not drawn)	none (no result: E-sel inducer)
COc1cc(CCC(=O)N2CCN(c3ccccc3)CC2)cc(OC)c1OC	SIRT5 inh 28.9
CCc1sc(N2[C@H](C#N)[C@H](c3ccccc3-c3ccccc3)[C@H]2CO)nc1C	DENV2 CPE 76
COc1cccc(/C=C/C(=O)c2ccc(NC3=NCCCS3)cc2)c1	none (no result: E-sel inducer)
O=C(O)C1=C[C@@H](c2ccc(C(F)(F)F)cc2)C[C@@H](OCc2ccc(CO)cc2)O1	none
C=CCn1c(SCC(=O)NCC)nnc1-c1cc2c(s1)CCC(CC)C2 (stereo not drawn)	none (no result: E-sel inducer)
CO[C@@H]1CN(C)C(=O)c2cc(NC(=O)c3nc4ccccc4s3)ccc2OC[C@H](C)NC[C@H]1C	DENV2 CPE 24 (no result: SIRT5 inh)
COc1cc(NC(=S)N2CCCCC2C)c(OC)cc1Cl (stereo not drawn)	none (no result: E-sel inducer)
Cc1[nH]c(=O)c(C#N)c(C)c1CCC(=O)NCc1cccc(C(F)(F)F)c1	DENV2 CPE 28
COc1ccc(C#Cc2ccc([C@@H]3[C@@H](CO)N4CCCCN(Cc5ccccc5F)C[C@H]34)cc2)cc1	none
COCC(=O)N1CC2(C1)CN(Cc1ccccc1Cl)[C@H](CO)c1c2c2ccc(OC)cc2n1C	none
CC(=O)N1CC2(C1)[C@H](c1ccccc1)[C@H](CO)N2CC1CCOCC1	none
C[C@@H]1CN([C@H](C)CO)C(=O)c2cc(NS(=O)(=O)c3ccccc3)ccc2O[C@@H]1CN(C)Cc1ccc(C(=O)Nc2ccccc2N)cc1	none
